Test results reported in ChEMBL document CHEMBL1629518, “Structure-based approach to nanomolar, water soluble matrix metalloproteinases inhibitors (MMPIs)” (Eur J Med Chem, 2010).
Converted amounts (≈) assume the structure as drawn.

How the values were obtained:
[1] = biological target: Macrophage metalloelastase (Homo sapiens, UniProt P39900); experiment: Inhibition of MMP12 by fluorimetric assay
Method in brief: (§1)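 Enzyme source was the catalytic domain of each MMP. Inhibition was reported as Ki values.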

[2] = biological target: Collagenase 3 (Homo sapiens, UniProt P45452); experiment: Inhibition of MMP13 by fluorimetric assay; method in brief: as §1
[3] = Solubility of the compound in water; type: physicochemical
[4] = biological target: Neutrophil collagenase (Homo sapiens, UniProt P22894); experiment: Inhibition of MMP8 by fluorimetric assay; method in brief: as §1
[5] = biological target: T1, Interstitial collagenase (Homo sapiens, UniProt P03956); experiment: Inhibition of MMP1 by fluorimetric assay; method in brief: as §1
T1 sequence (P03956 whole entry): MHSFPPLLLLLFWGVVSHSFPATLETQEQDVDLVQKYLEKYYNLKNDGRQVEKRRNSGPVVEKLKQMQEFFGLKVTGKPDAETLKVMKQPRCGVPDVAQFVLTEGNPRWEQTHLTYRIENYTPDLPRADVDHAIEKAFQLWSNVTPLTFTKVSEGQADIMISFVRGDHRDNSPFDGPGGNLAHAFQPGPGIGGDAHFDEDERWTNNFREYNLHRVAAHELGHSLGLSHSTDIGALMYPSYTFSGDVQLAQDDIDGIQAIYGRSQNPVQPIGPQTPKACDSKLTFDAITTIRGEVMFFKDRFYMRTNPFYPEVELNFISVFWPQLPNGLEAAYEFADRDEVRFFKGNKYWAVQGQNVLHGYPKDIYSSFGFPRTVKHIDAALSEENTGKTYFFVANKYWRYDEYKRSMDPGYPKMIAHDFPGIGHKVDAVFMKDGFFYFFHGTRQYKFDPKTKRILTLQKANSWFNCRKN

[6] = biological target: T2, Matrilysin (Homo sapiens, UniProt P09237); experiment: Inhibition of MMP7 by fluorimetric assay; method in brief: as §1
T2 sequence (P09237 whole entry): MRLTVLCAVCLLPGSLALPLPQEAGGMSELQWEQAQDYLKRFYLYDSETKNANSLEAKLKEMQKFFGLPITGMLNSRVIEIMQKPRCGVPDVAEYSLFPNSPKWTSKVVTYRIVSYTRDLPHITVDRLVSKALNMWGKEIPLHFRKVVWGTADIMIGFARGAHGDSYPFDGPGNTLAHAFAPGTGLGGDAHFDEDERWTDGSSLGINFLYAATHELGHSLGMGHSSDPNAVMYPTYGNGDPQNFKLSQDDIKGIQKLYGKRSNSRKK

Sequence of Macrophage metalloelastase (P39900 whole entry, the tested form may be a part): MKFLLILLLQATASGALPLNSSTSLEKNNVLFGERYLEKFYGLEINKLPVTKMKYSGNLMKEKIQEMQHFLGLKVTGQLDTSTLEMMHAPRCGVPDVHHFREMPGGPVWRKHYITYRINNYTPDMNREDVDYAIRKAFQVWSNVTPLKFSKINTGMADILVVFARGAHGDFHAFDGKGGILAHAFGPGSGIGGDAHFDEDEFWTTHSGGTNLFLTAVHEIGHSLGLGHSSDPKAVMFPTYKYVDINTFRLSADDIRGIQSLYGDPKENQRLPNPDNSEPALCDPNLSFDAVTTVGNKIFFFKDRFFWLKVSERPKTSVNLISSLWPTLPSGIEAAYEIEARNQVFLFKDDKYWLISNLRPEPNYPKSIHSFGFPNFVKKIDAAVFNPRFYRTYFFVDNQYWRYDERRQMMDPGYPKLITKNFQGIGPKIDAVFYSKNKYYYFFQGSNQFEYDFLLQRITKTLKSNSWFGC
Sequence of Neutrophil collagenase (P22894 whole entry): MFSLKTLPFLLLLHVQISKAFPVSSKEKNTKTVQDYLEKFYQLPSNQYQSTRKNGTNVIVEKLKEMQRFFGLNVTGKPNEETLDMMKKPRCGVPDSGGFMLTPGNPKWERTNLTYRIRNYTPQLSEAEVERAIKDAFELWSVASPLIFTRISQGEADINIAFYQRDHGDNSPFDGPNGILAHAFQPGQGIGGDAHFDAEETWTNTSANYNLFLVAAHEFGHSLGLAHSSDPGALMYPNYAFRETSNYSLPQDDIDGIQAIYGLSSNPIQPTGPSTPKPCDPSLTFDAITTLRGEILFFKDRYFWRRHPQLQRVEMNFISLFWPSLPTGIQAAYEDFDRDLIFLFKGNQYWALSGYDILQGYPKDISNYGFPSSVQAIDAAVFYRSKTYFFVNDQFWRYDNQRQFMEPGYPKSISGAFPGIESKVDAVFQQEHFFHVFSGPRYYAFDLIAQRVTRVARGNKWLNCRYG

**Q.** Which results are given for `COc1ccc(S(=O)(=O)N[C@@H](C(=O)NO)[C@@H](C)O)cc1`?
**A.** Ki [1]: 11 nM; Ki [2]: 2.9 nM; solubility [3]: 20 mg/mL (≈ 65.7 mM); Ki [4]: 10 nM; Ki [5]: 287 nM; Ki [6]: 984 nM

**Q.** With `O=C(CN(C[C@H](O)CO)S(=O)(=O)c1ccc(-c2ccccc2)cc1)NO` as the compound, how does the Ki [1] read?
**A.** 60 nM

**Q.** And the Ki [2]?
**A.** 18 nM

**Q.** What about the solubility [3] of the same compound?
**A.** < 1 mg/mL

**Q.** What about the Ki [4] of the same compound?
**A.** 48 nM

**Q.** What about the Ki [5] of the same compound?
**A.** 742 nM

**Q.** And the Ki [6]?
**A.** 4000 nM

**Q.** Which Ki [1] does the source give for `COc1ccc(S(=O)(=O)N[C@H](CO)C(=O)NO)cc1` here?
**A.** 6 nM

**Q.** What about the Ki [2] of the same compound?
**A.** 2.2 nM

**Q.** What about the solubility [3] of the same compound?
**A.** 20 mg/mL (≈ 68.9 mM)

**Q.** What about the Ki [4] of the same compound?
**A.** 9 nM

**Q.** What about the Ki [5] of the same compound?
**A.** 143 nM

**Q.** What about the Ki [6] of the same compound?
**A.** 823 nM

**Q.** What does the source list for `COc1ccc(S(=O)(=O)N(CC(=O)NO)CC(C)C)cc1`?
**A.** Ki [1]: 4.3 nM; Ki [2]: 3.1 nM; solubility [3]: 20 mg/mL (≈ 63.2 mM); Ki [4]: 9 nM; Ki [6]: 13000 nM

**Q.** For `O=C(CN(CCO)S(=O)(=O)c1ccc(F)cc1)NO`, which Ki [1] is on record?
**A.** 40 nM

**Q.** And the Ki [2]?
**A.** 46 nM

**Q.** What about the solubility [3] of the same compound?
**A.** 20 mg/mL (≈ 68.4 mM)

**Q.** What about the Ki [4] of the same compound?
**A.** 173 nM

**Q.** And the Ki [5]?
**A.** 151 nM

**Q.** And the Ki [6]?
**A.** 3000 nM

**Q.** Which Ki [2] does the source give for `COc1ccc(S(=O)(=O)N(CCO[C@@H]2O[C@H](CO)[C@@H](O)[C@H](O)[C@H]2O)CC(=O)NO)cc1` here?
**A.** 1.7 nM

**Q.** And the solubility [3]?
**A.** 20 mg/mL (≈ 42.9 mM)

**Q.** And the Ki [4]?
**A.** 9.1 nM

**Q.** And the Ki [5]?
**A.** 286 nM

**Q.** And the Ki [6]?
**A.** 2000 nM

**Q.** For `COc1ccc(S(=O)(=O)N(CCO)CC(=O)NO)cc1`, which Ki [1] is on record?
**A.** 7.6 nM

**Q.** And the Ki [2]?
**A.** 1 nM

**Q.** And the solubility [3]?
**A.** 20 mg/mL (≈ 65.7 mM)

**Q.** What about the Ki [4] of the same compound?
**A.** 13 nM

**Q.** What about the Ki [5] of the same compound?
**A.** 128 nM

**Q.** What about the Ki [6] of the same compound?
**A.** 1500 nM

**Q.** What does the source list for `COc1ccc(S(=O)(=O)N(C[C@H](O)CO)[C@H](CO)C(=O)NO)cc1`?
**A.** Ki [1]: 7 nM; Ki [2]: 1.7 nM; solubility [3]: 20 mg/mL (≈ 54.9 mM); Ki [4]: 8 nM; Ki [5]: 32 nM; Ki [6]: 344 nM

**Q.** Which Ki [1] does the source give for `COc1ccc(S(=O)(=O)N(CC(=O)NO)C[C@H](O)CO)cc1` here?
**A.** 8 nM

**Q.** What about the Ki [2] of the same compound?
**A.** 3.6 nM

**Q.** What about the solubility [3] of the same compound?
**A.** 20 mg/mL (≈ 59.8 mM)

**Q.** What about the Ki [4] of the same compound?
**A.** 24 nM

**Q.** And the Ki [5]?
**A.** 160 nM

**Q.** What about the Ki [6] of the same compound?
**A.** 9000 nM

**Q.** What does the source list for `O=C(CN(CCO)S(=O)(=O)c1ccc(-c2ccccc2)cc1)NO`?
**A.** Ki [2]: 2.7 nM; solubility [3]: 20 mg/mL (≈ 57.1 mM); Ki [4]: 4.6 nM; Ki [5]: 67 nM; Ki [6]: 1600 nM
